According to ChEMBL document CHEMBL1143008, “Synthesis and biological evaluation of chiral alpha-aminoanilides with central antinociceptive activity” (2007):

Experiments:
Assay type in all cases: functional
[1] = test system: Mus musculus; experiment: Antinociceptive activity in sc dosed Swiss Albino mouse by hotplate test
Summary of the method: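 Male Swiss albino mice (23-30 g), s.c. dosing. Paw-licking latency on a 52.5 ± 0.1 °C hot plate, read before and up to 60 min after dosing. Mice outside 12-18 s at pretest were excluded; cutoff was 45 s. […] was fitted from the dose-response data with a constrained four-parameter logistic model.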

[2] = test system: Mus musculus; experiment: Antinociceptive effect in Swiss Albino mouse assessed as licking latency at 50 mg/kg, sc after 15 mins by hotplate test; settings: route subcutaneous
Summary of the method: (§1)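 Hot-plate test at 52.5 ± 0.1 °C in male Swiss albino mice (23-30 g) after s.c. dosing. The endpoint was fore- or hind-paw licking, timed before and at intervals up to 60 min. Mice scoring below 12 or above 18 s at pretest were rejected, with a 45 s cutoff. Mean ± SEM.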

[3] = test system: Mus musculus; experiment: Antinociceptive effect in atropine treated Swiss Albino mouse assessed as licking latency at 50 mg/kg, sc by hotplate test; settings: route subcutaneous
Summary of the method: (§2)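 Antagonist pretreatment before s.c. test compound in male Swiss albino mice: atropine 5 mg/kg i.p., or hemicholinium-3 1 µg per mouse i.c.v. The i.c.v. dose was 5 µL in isotonic saline under ether anaesthesia. Paw-licking latency on a 52.5 °C hot plate was read at each compound's time of maximum effect, compared with saline-saline mice. Cutoff was 45 s.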

[4] = test system: Mus musculus; experiment: Effect on motor coordination in Swiss Albino mouse assessed as number of falls from rotarod at 50 mg/kg after 45 mins relative to CMC
Summary of the method: (§3)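 Motor coordination of male Swiss albino mice on the rota-rod, counted as number of falls, before dosing and 15, 30 and 45 min after. Each value is the mean of 6-8 mice, compared with vehicle-treated controls.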

[5] = test system: Mus musculus; experiment: Effect on motor coordination in Swiss Albino mouse assessed as number of falls from rotarod at 50 mg/kg after 30 mins relative to CMC; summary of the method: as §3
[6] = test system: Mus musculus; experiment: Effect on motor coordination in Swiss Albino mouse assessed as number of falls from rotarod at 50 mg/kg after 15 mins relative to CMC; summary of the method: as §3
[7] = test system: Mus musculus; experiment: (§4) Antinociceptive effect in Swiss Albino mouse assessed as licking latency at 5 mg/kg, sc after 15 mins by hotplate test; settings: route subcutaneous
[8] = test system: Mus musculus; experiment: Antinociceptive effect in Swiss Albino mouse assessed as licking latency at 30 mg/kg, sc after 15 mins by hotplate test; settings: route subcutaneous; summary of the method: as §1
[9] = test system: Mus musculus; experiment: Antinociceptive effect in atropine treated Swiss Albino mouse assessed as licking latency at 30 mg/kg, sc by hotplate test; settings: route subcutaneous; summary of the method: as §2
[10] = test system: Mus musculus; experiment: Antinociceptive effect in Swiss Albino mouse assessed as licking latency at 15 mg/kg, sc after 15 mins by hotplate test; settings: route subcutaneous; summary of the method: as §1
[11] = test system: Mus musculus; experiment: Antinociceptive effect in Swiss Albino mouse assessed as licking latency at 10 mg/kg, sc after 15 mins by hotplate test; settings: route subcutaneous
[12] = test system: Mus musculus; experiment: Antinociceptive effect in atropine treated Swiss Albino mouse assessed as licking latency at 10 mg/kg, sc by hotplate test; settings: route subcutaneous; summary of the method: as §2
[13] = test system: Mus musculus; experiment: Effect on motor coordination in Swiss Albino mouse assessed as number of falls from rotarod at 10 mg/kg after 30 mins relative to CMC; summary of the method: as §3
[14] = test system: Mus musculus; experiment: Effect on motor coordination in Swiss Albino mouse assessed as number of falls from rotarod at 10 mg/kg after 15 mins relative to CMC; summary of the method: as §3
[15] = test system: Mus musculus; experiment: Effect on motor coordination in Swiss Albino mouse assessed as number of falls from rotarod at 10 mg/kg after 45 mins relative to CMC; summary of the method: as §3
[16] = test system: Mus musculus; experiment: Antinociceptive effect in hemicolinium-3 treated Swiss Albino mouse assessed as licking latency at 10 mg/kg, sc by hotplate test; settings: route subcutaneous; summary of the method: as §2
[17] = test system: Mus musculus; experiment: Antinociceptive effect in Swiss Albino mouse assessed as licking latency at 10 mg/kg, sc after 45 mins by hotplate test; settings: route subcutaneous
Summary of the method: (§5)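 Male Swiss albino mice (23-30 g) got 1, 5 or 10 mg/kg s.c. or saline. Fore- or hind-paw licking latency on a 52.5 ± 0.1 °C plate was taken before dosing and at 15, 30, 45 and 60 min. Pretest range was 12-18 s (others rejected) with a 45 s cutoff. Each value is the mean of at least 10 mice; mean ± SEM.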

[18] = test system: Mus musculus; experiment: Antinociceptive effect in Swiss Albino mouse assessed as licking latency at 5 mg/kg, sc after 45 mins by hotplate test; settings: route subcutaneous; summary of the method: as §5
[19] = test system: Mus musculus; experiment: Antinociceptive effect in Swiss Albino mouse assessed as licking latency at 10 mg/kg, sc after 60 mins by hotplate test; settings: route subcutaneous; summary of the method: as §5
[20] = test system: Mus musculus; experiment: Antinociceptive effect in Swiss Albino mouse assessed as licking latency at 1 mg/kg, sc after 45 mins by hotplate test; settings: route subcutaneous; summary of the method: as §5
[21] = test system: Mus musculus; experiment: as §4; settings: route subcutaneous; summary of the method: as §5; remark: listed apart in the source
[22] = test system: Mus musculus; experiment: Antinociceptive effect in Swiss Albino mouse assessed as licking latency at 5 mg/kg, sc after 30 mins by hotplate test; settings: route subcutaneous; summary of the method: as §5
[23] = test system: Mus musculus; experiment: Antinociceptive effect in Swiss Albino mouse assessed as licking latency at 1 mg/kg, sc after 30 mins by hotplate test; settings: route subcutaneous; summary of the method: as §5
[24] = test system: Mus musculus; experiment: Antinociceptive effect in Swiss Albino mouse assessed as licking latency at 10 mg/kg, sc after 30 mins by hotplate test; settings: route subcutaneous; summary of the method: as §5
[25] = test system: Mus musculus; experiment: Antinociceptive effect in Swiss Albino mouse assessed as licking latency at 5 mg/kg, sc after 60 mins by hotplate test; settings: route subcutaneous; summary of the method: as §5
[26] = test system: Mus musculus; experiment: Antinociceptive effect in Swiss Albino mouse assessed as licking latency at 1 mg/kg, sc after 15 mins by hotplate test; settings: route subcutaneous; summary of the method: as §5
[27] = test system: Mus musculus; experiment: Antinociceptive effect in Swiss Albino mouse assessed as licking latency at 1 mg/kg, sc after 60 mins by hotplate test; settings: route subcutaneous; summary of the method: as §5
[28] = test system: Mus musculus; experiment: Effect on motor coordination in Swiss Albino mouse assessed as number of falls from rotarod at 30 mg/kg after 30 mins relative to CMC; summary of the method: as §3
[29] = test system: Mus musculus; experiment: Effect on motor coordination in Swiss Albino mouse assessed as number of falls from rotarod at 30 mg/kg after 45 mins relative to CMC; summary of the method: as §3
[30] = test system: Mus musculus; experiment: Effect on motor coordination in Swiss Albino mouse assessed as number of falls from rotarod at 30 mg/kg after 15 mins relative to CMC; summary of the method: as §3
[31] = test system: Mus musculus; experiment: Antinociceptive effect in Swiss Albino mouse assessed as licking latency at 20 mg/kg, sc after 15 mins by hotplate test; settings: route subcutaneous; summary of the method: as §1
[32] = test system: Mus musculus; experiment: Antinociceptive effect in Swiss Albino mouse assessed as licking latency at 40 mg/kg, sc after 15 mins by hotplate test; settings: route subcutaneous; summary of the method: as §1
[33] = test system: Mus musculus; experiment: Antinociceptive effect in hemicolinium-3 treated Swiss Albino mouse assessed as licking latency at 50 mg/kg, sc by hotplate test; settings: route subcutaneous; summary of the method: as §2

Cc1cc(Cl)ccc1NC(=O)[C@H](C)N
ED50 [1]: 41.3 mg/kg | Activity [2]: 21.1 s | Activity [3]: 20.5 s

Cc1cc(Cl)ccc1NC(=O)[C@@H](C)N
Activity [4]: 0.8 | ED50 [1]: 39.2 mg/kg | Activity [2]: 25.5 s | Activity [5]: 1.1 | Activity [6]: 1.5 | Activity [3]: 25 s

C[C@H](N)C(=O)Nc1ccc(Cl)cc1
Activity [7]: 15.8 s

C[C@@H](N)C(=O)Nc1ccc(Cl)cc1
Activity [7]: 17.3 s

Cc1cc(Cl)cc(C)c1NC(=O)[C@@H](C)N
ED50 [1]: 17.8 mg/kg | Activity [8]: 23.2 s | Activity [9]: 23.7 s

Cc1ccccc1NC(=O)[C@H](C)N
Activity [10]: 16.2 s

Cc1cc(Cl)cc(C)c1NC(=O)[C@H](N)C(C)C
Activity [2]: 17 s

Cc1ccccc1NC(=O)[C@@H](C)N
Activity [11]: 17.1 s

Cc1cccc(C)c1NC(=O)[C@@H](N)CC(C)C
ED50 [1]: 6.8 mg/kg | Activity [12]: 20.7 s | Activity [11]: 21.3 s

Cc1cccc(C)c1N(C)C(=O)[C@@H](N)C(C)C
Activity [11]: 13.6 s

Cc1cccc(C)c1NC(=S)[C@H](C)N
Activity [2]: 18.6 s

Cc1cccc(C)c1NC(=S)[C@@H](C)N
Activity [2]: 18.8 s

Cc1cc(Cl)cc(C)c1NC(=O)[C@@H](N)C(C)C
Activity [2]: 17.2 s

Cc1cccc(C)c1NC(=O)[C@H](N)CC(C)C
ED50 [1]: 6.6 mg/kg | Activity [13]: 1.5 | Activity [14]: 2.2 | Activity [15]: 0.8 | Activity [12]: 23.9 s | Activity [11]: 20.7 s

Cc1cccc(C)c1NC(=O)[C@H](N)C(C)C
Activity [16]: 17.5 s | Activity [17]: 18.5 s | ED50 [1]: 5.7 mg/kg | Activity [18]: 17.1 s | Activity [19]: 15.1 s | Activity [13]: 1.2 | Activity [20]: 15.3 s | Activity [21]: 23.7 s | Activity [14]: 2.3 | Activity [22]: 20.6 s | Activity [23]: 17.2 s | Activity [15]: 0.9 | Activity [12]: 16.9 s | Activity [11]: 30.3 s | Activity [24]: 23.6 s | Activity [25]: 14.9 s | Activity [26]: 16.5 s | Activity [27]: 14.5 s

Cc1cc(Cl)cc(C)c1NC(=O)[C@H](C)N
Activity [28]: 1.2 | ED50 [1]: 25.5 mg/kg | Activity [8]: 25.1 s | Activity [9]: 26.6 s | Activity [29]: 1 | Activity [30]: 1.4

Cc1cccc(C)c1N(C)C(=O)[C@H](N)C(C)C
Activity [31]: 13.6 s

Cc1cc(Cl)ccc1NC(=O)[C@@H](N)C(C)C
ED50 [1]: 25.9 mg/kg | Activity [32]: 19.9 s

Cc1cc(Cl)ccc1NC(=O)[C@H](N)C(C)C
Activity [28]: 1.3 | ED50 [1]: 19.6 mg/kg | Activity [8]: 27.9 s | Activity [9]: 26.4 s | Activity [29]: 0.8 | Activity [30]: 1.5

Cc1cccc(C)c1NC(=O)[C@@H](N)C(C)C
Activity [11]: 15.8 s

Cc1cccc(C)c1NC(=O)[C@@H](C)N [(R)-TOCAINIDE]
Activity [4]: 0.9 | Activity [33]: 18.6 s | ED50 [1]: 33.6 mg/kg | Activity [2]: 26.5 s | Activity [5]: 1.4 | Activity [6]: 1.7 | Activity [3]: 17.5 s

Cc1cccc(C)c1NC(=O)[C@H](C)N [S-TOCAINIDE]
Activity [2]: 14.3 s
